Measured values: ChEMBL document CHEMBL1138143, “A new class of blockers of the voltage-gated potassium channel Kv1.3 via modification of the 4- or 7-position of khellinone” (J Med Chem, 2006)

What was measured:
[1] = target: Potassium voltage-gated channel subfamily A member 3 (Mus musculus, UniProt P16390); assay: Effect on blockade of mouse Kv1.3 channel expressed in L929 cells; assay type: functional, cell-based
How it was run: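 Whole-cell patch clamp on L929 cells stably expressing mouse Kv1.3, holding potential -80 mV. Bath: Ringer (160 mM NaCl, 4.5 mM KCl, 2 mM CaCl2, 1 mM MgCl2, 10 mM HEPES, pH 7.4). Pipette: 134 mM KF, 2 mM MgCl2, 10 mM HEPES, 10 mM EGTA, pH 7.2. Current elicited by 500-ms pulses to 40 mV every 45 s. Series resistance compensation of 60-80% applied above 2 nA.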

[2] = target: Potassium voltage-gated channel subfamily A member 1 (Homo sapiens, UniProt Q09470); assay: Effect on blockade of Kv1.1 channel; assay type: functional
Sequence of Potassium voltage-gated channel subfamily A member 1 (Q09470 whole entry): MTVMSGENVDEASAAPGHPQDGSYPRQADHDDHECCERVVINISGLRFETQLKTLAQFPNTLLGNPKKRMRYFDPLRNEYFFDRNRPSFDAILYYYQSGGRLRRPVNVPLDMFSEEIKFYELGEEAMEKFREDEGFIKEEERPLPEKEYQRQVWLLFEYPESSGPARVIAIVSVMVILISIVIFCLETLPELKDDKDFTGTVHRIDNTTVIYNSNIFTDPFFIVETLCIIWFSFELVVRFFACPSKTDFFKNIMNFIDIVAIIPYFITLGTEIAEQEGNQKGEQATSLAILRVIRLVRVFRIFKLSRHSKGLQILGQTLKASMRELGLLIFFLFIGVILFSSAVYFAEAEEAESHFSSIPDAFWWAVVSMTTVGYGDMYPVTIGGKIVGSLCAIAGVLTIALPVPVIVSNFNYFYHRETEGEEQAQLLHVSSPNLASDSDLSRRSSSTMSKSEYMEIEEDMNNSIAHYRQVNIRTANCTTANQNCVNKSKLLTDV
How it was run: (§1)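 Whole-cell patch clamp with a holding potential of -80 mV on cell lines stably expressing Kv1.1, Kv1.2, Kv1.4 or Kv1.5. Recording followed previously described methods. EC50 came from a Hill equation fit to the reduction of area under the current curve.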

[3] = target: Potassium voltage-gated channel subfamily A member 2 (Homo sapiens, UniProt P16389); assay: Effect on blockade of Kv1.2 channel; assay type: functional; how it was run: as §1
Sequence of Potassium voltage-gated channel subfamily A member 2 (P16389 whole entry): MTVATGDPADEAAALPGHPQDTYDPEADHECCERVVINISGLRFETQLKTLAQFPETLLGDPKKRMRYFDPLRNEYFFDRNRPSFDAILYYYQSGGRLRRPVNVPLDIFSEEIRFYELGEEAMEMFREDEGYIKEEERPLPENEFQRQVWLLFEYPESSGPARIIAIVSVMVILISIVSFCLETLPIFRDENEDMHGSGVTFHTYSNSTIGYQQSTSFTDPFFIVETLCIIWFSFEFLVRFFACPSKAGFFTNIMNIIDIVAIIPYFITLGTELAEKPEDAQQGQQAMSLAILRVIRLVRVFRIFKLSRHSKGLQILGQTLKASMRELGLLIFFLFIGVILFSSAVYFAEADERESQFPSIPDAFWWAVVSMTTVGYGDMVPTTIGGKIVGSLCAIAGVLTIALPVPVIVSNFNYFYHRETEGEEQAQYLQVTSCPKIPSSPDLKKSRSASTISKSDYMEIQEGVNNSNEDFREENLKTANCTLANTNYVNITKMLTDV

[4] = target: Potassium voltage-gated channel subfamily A member 4 (Homo sapiens, UniProt P22459); assay: Effect on blockade of Kv1.4 channel; assay type: functional; how it was run: as §1
Sequence of Potassium voltage-gated channel subfamily A member 4 (P22459 whole entry): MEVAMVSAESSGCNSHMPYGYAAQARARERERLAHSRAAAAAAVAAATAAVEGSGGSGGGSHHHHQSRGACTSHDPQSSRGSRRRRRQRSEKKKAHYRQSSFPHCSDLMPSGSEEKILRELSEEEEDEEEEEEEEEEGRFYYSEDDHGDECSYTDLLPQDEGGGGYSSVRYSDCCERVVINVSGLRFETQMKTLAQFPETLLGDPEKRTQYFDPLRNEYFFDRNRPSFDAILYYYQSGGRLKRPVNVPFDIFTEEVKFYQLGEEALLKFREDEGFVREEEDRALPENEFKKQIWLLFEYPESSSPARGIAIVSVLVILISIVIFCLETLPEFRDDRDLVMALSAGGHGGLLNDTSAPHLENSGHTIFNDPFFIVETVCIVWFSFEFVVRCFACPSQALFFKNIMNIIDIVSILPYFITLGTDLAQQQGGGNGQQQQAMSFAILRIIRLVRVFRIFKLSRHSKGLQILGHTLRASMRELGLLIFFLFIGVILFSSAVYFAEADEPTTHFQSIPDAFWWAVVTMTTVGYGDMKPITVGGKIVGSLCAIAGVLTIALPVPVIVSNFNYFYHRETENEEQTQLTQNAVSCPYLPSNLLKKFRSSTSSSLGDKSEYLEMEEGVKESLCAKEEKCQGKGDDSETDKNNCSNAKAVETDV

[5] = target: Potassium voltage-gated channel subfamily A member 5 (Homo sapiens, UniProt P22460); assay: Effect on blockade of Kv1.5 channel; assay type: functional; how it was run: as §1
Sequence of Potassium voltage-gated channel subfamily A member 5 (P22460 whole entry): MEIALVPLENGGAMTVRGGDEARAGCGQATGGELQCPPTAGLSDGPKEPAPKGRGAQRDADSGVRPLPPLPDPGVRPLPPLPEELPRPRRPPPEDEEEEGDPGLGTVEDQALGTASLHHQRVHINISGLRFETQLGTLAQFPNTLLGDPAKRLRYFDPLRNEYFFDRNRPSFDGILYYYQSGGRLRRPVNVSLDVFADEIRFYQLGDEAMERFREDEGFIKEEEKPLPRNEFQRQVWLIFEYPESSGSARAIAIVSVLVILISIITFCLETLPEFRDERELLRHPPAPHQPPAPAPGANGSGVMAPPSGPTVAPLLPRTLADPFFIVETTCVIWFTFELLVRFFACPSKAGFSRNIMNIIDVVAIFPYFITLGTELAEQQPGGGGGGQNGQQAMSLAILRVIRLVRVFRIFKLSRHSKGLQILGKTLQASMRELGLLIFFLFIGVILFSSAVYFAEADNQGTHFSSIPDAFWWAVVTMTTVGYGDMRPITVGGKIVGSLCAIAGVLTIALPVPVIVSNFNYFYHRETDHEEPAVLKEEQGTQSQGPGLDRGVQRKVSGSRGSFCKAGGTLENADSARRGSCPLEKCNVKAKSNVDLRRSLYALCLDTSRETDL

[6] = target: Voltage-gated inwardly rectifying potassium channel KCNH2 (Homo sapiens, UniProt Q12809); assay: Effect on blockade of Kv11.1 channel; assay type: functional
Sequence of Voltage-gated inwardly rectifying potassium channel KCNH2 (Q12809 whole entry): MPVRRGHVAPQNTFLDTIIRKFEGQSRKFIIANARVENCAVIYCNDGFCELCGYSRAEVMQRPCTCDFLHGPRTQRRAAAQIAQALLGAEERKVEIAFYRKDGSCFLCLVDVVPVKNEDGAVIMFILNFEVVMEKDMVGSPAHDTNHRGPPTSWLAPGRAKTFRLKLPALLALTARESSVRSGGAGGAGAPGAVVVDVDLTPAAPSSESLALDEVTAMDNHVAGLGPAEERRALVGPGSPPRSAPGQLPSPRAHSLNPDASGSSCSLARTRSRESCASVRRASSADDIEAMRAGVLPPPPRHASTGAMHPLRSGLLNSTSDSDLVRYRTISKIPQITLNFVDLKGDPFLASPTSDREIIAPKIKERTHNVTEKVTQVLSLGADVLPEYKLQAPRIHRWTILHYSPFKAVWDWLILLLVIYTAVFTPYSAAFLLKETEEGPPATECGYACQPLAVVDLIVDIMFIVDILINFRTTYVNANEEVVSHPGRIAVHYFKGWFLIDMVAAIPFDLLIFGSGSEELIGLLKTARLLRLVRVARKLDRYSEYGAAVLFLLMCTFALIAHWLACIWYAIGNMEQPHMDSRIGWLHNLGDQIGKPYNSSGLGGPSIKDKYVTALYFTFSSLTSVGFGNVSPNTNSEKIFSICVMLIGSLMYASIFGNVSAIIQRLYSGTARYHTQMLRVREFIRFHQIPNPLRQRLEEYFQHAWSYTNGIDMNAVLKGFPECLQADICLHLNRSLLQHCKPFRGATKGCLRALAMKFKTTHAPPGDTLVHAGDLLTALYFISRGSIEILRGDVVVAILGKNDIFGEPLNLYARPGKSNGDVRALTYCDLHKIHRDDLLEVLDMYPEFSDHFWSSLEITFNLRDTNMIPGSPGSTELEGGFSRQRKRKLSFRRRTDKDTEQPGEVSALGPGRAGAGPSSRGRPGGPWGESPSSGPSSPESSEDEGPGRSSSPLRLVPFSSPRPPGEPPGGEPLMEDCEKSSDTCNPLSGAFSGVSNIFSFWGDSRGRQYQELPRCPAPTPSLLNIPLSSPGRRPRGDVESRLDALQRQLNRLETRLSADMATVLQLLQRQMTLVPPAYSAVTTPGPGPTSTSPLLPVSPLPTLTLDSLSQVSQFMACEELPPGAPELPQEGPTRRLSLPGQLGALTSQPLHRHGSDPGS

T-cell = assay: Inhibition of anti-CD3 antibody stimulated human T cell proliferation; assay type: functional, cell-based
How it was run: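 Human PBMCs were isolated from healthy donors by density gradient and plated at 2 × 10^5 cells/well in RPMI 1640 with 10% FCS. Cells were preincubated with compound for 30 min, then stimulated with 5 ng/mL anti-CD3 for 48 h. [3H]-thymidine (1 µCi/well) was added for the last 6 h. Done in triplicate and normalized to maximal control incorporation.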

Sequence of Potassium voltage-gated channel subfamily A member 3 (P16390 whole entry): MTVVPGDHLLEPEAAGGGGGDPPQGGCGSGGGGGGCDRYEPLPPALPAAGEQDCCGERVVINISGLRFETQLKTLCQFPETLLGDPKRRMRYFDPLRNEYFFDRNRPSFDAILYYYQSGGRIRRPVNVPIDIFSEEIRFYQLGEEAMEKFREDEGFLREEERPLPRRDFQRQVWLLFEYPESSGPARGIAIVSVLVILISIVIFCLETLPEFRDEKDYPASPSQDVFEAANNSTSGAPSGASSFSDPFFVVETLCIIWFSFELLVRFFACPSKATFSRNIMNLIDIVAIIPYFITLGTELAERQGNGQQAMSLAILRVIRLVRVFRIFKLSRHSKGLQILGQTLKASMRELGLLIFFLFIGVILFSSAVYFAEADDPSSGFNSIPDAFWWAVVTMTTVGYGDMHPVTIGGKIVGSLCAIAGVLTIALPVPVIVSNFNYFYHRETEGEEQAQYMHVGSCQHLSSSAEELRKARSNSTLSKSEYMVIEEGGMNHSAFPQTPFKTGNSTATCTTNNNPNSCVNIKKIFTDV

EC50 [1] [nM] | SMILES | other results
5800 | COc1c(C(C)=O)c(O)c(OCc2ccc(C(C)(C)C)cc2)c2occc12 | 
800 | CCOc1c(C(C)=O)c(OCCCCCCOc2c(C(C)=O)c(OCC)c3ccoc3c2OC)c(OC)c2occc12 | 
500 | COc1c(O)c(C(C)=O)c(OCc2ccc(C(=O)c3ccccc3)cc2)c2ccoc12 | 
1200 | COc1c(C(C)=O)c(O)c(OCc2ccc(-c3ccccc3)cc2)c2occc12 | 
8000 | CCCOc1c(O)c(C(C)=O)c(OC)c2ccoc12 | 
1400 | COc1c(O)c(C(C)=O)c(OCc2cccc(Cl)c2)c2ccoc12 | 
700 | COc1c(C(C)=O)c(O)c(OCc2ccc(F)cc2)c2occc12 | 
10000 | CCOc1c(O)c(C(C)=O)c(OC)c2ccoc12 | 
420 | COc1c(C(C)=O)c(O)c(OCc2ccc(Cl)cc2)c2occc12 | 
> 10000 | COc1c(O)c(C(C)=O)c(OCc2cccc(C(=O)O)c2)c2ccoc12 | 
1400 | COc1c(O)c(C(C)=O)c(OCc2cccc([N+](=O)[O-])c2)c2ccoc12 | 
450 | COc1c(C(C)=O)c(O)c(OCc2cccc(OC(F)(F)F)c2)c2occc12 | 
1000 | COc1c(O)c(C(C)=O)c(OCc2cccc(C)c2)c2ccoc12 | 
8000 | COc1c(O)c(C(C)=O)c(OCc2cccc3ccccc23)c2ccoc12 | 
500 | COc1c(C(C)=O)c(O)c(OCc2ccc(C(=O)c3ccccc3)cc2)c2occc12 | 
600 | COc1c(C(C)=O)c(O)c(OCc2ccc(OC(F)(F)F)cc2)c2occc12 | 
600 | COc1c(C(C)=O)c(O)c(OCc2cccc([N+](=O)[O-])c2)c2occc12 | 
2500 | COc1c(O)c(C(C)=O)c(OCc2ccccc2)c2ccoc12 | 
600 | COc1c(C(C)=O)c(O)c(OCc2cccc(Cl)c2)c2occc12 | 

EC50 [1] [nM] | SMILES | other results
1200 | CC(=O)c1c(O)c(OCc2ccccc2)c2occc2c1OCc1ccccc1 | EC50 [2]: 7000 nM; EC50 [3]: 10000 nM; EC50 [4]: > 20000 nM; EC50 [5]: 5000 nM
4000 | CCCCCOc1c(C(C)=O)c(O)c(OC)c2occc12 | 
750 | COc1c(C(C)=O)c(O)c(OCc2cccc(F)c2)c2occc12 | 
680 | COc1cccc(COc2c(C(C)=O)c(O)c(OC)c3occc23)c1 | 
5000 | COc1c(O)c(C(C)=O)c(OCc2ccc3ccccc3c2)c2ccoc12 | 
1700 | COc1c(O)c(C(C)=O)c(OCc2ccccc2F)c2ccoc12 | 
2500 | CCOc1c(C(=O)/C=C/c2cccc(O)c2)c(O)c(OC)c2occc12 | 
1900 | COc1c(C(C)=O)c(O)c(OCc2ccccc2C)c2occc12 | 
900 | COc1c(O)c(C(C)=O)c(OCc2ccc(-c3ccccc3)cc2)c2ccoc12 | 
6300 | COc1c(C(C)=O)c(O)c(OCc2ccc(OCc3ccccc3)cc2)c2occc12 | 
700 | COc1c(O)c(C(C)=O)c(OCc2ccc(C(C)C)cc2)c2ccoc12 | 
2000 | COc1c(O)c(C(C)=O)c(OCc2ccccc2C)c2ccoc12 | 
500 | COc1c(O)c(C(C)=O)c(OCc2ccc(Br)cc2)c2ccoc12 | 
6000 | CCOc1c(C(C)=O)c(O)c(OCC)c2occc12 | 
420 | COc1c(C(C)=O)c(O)c(OCc2ccc(C(F)(F)F)cc2)c2occc12 | 
1200 | COc1c(O)c(C(C)=O)c(OCc2ccccc2Cl)c2ccoc12 | 
2000 | COc1c(O)c(C(C)=O)c(OCc2ccccc2-c2ccccc2)c2ccoc12 | 
1100 | COc1c(C(C)=O)c(O)c(OCc2ccccc2-c2ccccc2)c2occc12 | 
2500 | COc1c(C(C)=O)c(O)c(OCc2ccccc2F)c2occc12 | 

EC50 [1] [nM] | SMILES | other results
1500 | COc1c(O)c(C(C)=O)c(OCc2ccc(C(C)(C)C)cc2)c2ccoc12 | 
7000 | CCOc1c(C(C)=O)c(O)c(OC)c2occc12 | 
510 | COc1c(O)c(C(C)=O)c(OCc2ccc(C(F)(F)F)cc2)c2ccoc12 | 
1200 | COc1c(C(C)=O)c(O)c(OCc2ccccc2)c2occc12 | 
8800 | COc1c(O)c(C(C)=O)c(OCc2ccc(OCc3ccccc3)cc2)c2ccoc12 | 
480 | COc1c(O)c(C(C)=O)c(OCc2ccc(Cl)cc2)c2ccoc12 | EC50 [2]: 1700 nM; EC50 [3]: 2500 nM; EC50 [4]: 4800 nM; EC50 [5]: 700 nM; EC50 [6]: 5000 nM; EC50 (T-cell): 2500 nM
1800 | COc1c(O)c(C(C)=O)c(OCc2ccc(OC(F)(F)F)cc2)c2ccoc12 | 
5000 | COc1c(C(C)=O)c(O)c(OCc2ccc3ccccc3c2)c2occc12 | 
3000 | CCCCCOc1c(O)c(C(C)=O)c(OC)c2ccoc12 | 
1200 | COc1c(C(C)=O)c(O)c(OCc2cccc(C)c2)c2occc12 | 
1200 | COc1c(O)c(C(C)=O)c(OCc2cccc(F)c2)c2ccoc12 | 
1500 | COc1ccc(COc2c(C(C)=O)c(O)c(OC)c3occc23)cc1 | 
5000 | CCCOc1c(C(C)=O)c(O)c(OC)c2occc12 | 
400 | COc1c(C(C)=O)c(O)c(OCc2ccc(Br)cc2)c2occc12 | EC50 [2]: 1200 nM; EC50 [3]: 1400 nM; EC50 [4]: 4300 nM; EC50 [5]: 900 nM; EC50 (T-cell): 2500 nM
700 | COc1c(C(C)=O)c(O)c(OCc2ccccc2Cl)c2occc12 | 
1000 | COc1c(C(C)=O)c(O)c(OCc2ccc(C(C)C)cc2)c2occc12 | 
1000 | COc1c(O)c(C(C)=O)c(OCc2ccc(F)cc2)c2ccoc12 | 
550 | COc1c(O)c(C(C)=O)c(OCc2cccc(OC(F)(F)F)c2)c2ccoc12 | 

SMILES | EC50 [1] [nM] | other results
COc1c(C(C)=O)c(O)c(OC)c2occc12 | 45000 | 
